WT yeast gro inh = growth inhibition of WT yeast, mitochondrial fusion screen. mitochondrial fusion phenotypic screen, WT strain. inhibition, % at 10 µM. hit rate 2.1% among 190,000. AID 1362; in the data active = inhibition above about 58%; tested in S. cerevisiae
RAM inhibit = blocks the yeast RAM network | S. cerevisiae dse1pr::URA3 reporter, 5-FOA growth OD615, 2 d; analog-sensitive cbk1-as2 kinase mutant strain | inhibition, % at 50 µM | hit rate 1.8% among 190,000 | AID 868;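 active = inhibition above a set limit, 3 SD over mean compound inhibition, cut at about 8.4% in these data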;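 also: 0% = DMSO-only wells with no growth and 100% = 10 µM 1-NA-PP1 full growth; inhibition rescues growth on 5-FOA so higher OD means more RAM inhibition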
Yeast lifespan up = extends the lifespan of yeast | AID 775 | inhibition of the nicotinamide effect, % at 10 µM | S. cerevisiae growth with nicotinamide, OD615; deaD strain in restrictive glucose medium | hit rate 0.68% among 130,000;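 active = inhibition above a set limit, placed 3 SD over the median of all compounds, cut at about 26% in these data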;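 also: 0% = nicotinamide-treated wells and 100% = cells grown without nicotinamide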
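System: DeaD-strain S. cerevisiae / Buffer or medium: CSMM-D, restrictive glucose (dextrose) synthetic minimal medium / Probe or stimulus: nicotinamide, 1.5 mM, co-present with compound / Compound: one concentration, 10 µM, DMSO 0.25% / Incubation: 48 h compound exposure at 30 °C, humidified / Technique: optical density (absorbance) at 615 nm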
Yeast growth inh = yeast BB579 growth reduction in restrictive medium; S. cerevisiae BB579 growth, OD615, 48 h; inhibition, % at 10 µM; hit rate 0.51% among 140,000;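 active = inhibition above a set limit, 3 SD over the mean compound inhibition, cut at about 44% in these data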
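Assay system – yeast BB579 (DeaD) · Dosing – single compound dose of 10 µM, 0.25% DMSO final · Detection – OD615 turbidity measurement · Buffer or medium – CSMM-D restrictive synthetic medium containing dextrose (glucose) · Benchmarks – positive control amphotericin B 10 µg/mL · Incubation – 48 h exposure, 30 °C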
KCC2 mod = modulators of human KCC2 chloride dependent transport | KCC2 cells, thallium flux FluoZin-2 fluorescence | B-score of Tl+ flux slope (higher = more flux/activation; lower = inhibition) at 10 µM | hit rate 2.2% among 190,000;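 active = thallium flux slope and its plate-corrected score both differing from the plate sample mean at a set confidence after two filtering rounds, in either direction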;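 also: slope of fluorescence scaled to starting intensity during 10 to 20 s after thallium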
Target sequence (Q9H2X9 whole entry, looked up): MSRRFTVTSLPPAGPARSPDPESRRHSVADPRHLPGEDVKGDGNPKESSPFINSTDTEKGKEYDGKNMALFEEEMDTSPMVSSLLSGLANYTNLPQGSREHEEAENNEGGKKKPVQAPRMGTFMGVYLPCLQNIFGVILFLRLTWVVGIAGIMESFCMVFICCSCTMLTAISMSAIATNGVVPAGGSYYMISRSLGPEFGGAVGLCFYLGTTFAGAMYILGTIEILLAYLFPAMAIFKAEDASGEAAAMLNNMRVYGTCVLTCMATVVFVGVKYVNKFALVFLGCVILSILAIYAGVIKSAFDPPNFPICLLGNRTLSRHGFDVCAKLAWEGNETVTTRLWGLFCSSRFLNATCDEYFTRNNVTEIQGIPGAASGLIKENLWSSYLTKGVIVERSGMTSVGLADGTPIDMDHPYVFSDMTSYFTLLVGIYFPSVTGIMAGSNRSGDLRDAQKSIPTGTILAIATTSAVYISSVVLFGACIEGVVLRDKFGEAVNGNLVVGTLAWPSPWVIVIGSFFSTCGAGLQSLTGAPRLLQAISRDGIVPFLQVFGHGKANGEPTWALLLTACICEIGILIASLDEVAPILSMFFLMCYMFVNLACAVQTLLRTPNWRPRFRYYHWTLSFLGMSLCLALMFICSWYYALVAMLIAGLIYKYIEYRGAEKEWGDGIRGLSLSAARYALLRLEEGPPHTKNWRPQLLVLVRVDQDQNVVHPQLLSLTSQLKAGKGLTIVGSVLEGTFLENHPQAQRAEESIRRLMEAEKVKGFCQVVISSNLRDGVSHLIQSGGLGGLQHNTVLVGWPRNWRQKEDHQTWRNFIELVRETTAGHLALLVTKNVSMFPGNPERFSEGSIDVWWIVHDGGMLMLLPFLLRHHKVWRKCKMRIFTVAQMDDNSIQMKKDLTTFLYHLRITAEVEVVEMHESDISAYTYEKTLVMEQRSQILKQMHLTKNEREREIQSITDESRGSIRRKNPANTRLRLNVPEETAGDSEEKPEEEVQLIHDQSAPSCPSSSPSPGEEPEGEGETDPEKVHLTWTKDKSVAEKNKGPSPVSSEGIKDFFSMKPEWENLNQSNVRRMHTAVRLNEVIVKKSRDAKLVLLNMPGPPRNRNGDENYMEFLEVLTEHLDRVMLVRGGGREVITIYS
KCC2 secondary = KCC2 (human) modulation, secondary assay. shares compounds with KCC2 mod. HEK293-KCC2, thallium flux, FluoZin2 fluorescence; stronger effect = higher value. normalised thallium flux (F/F0 slope) at 10 µM. hit rate 15% among 3,700. AID 1713;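 active = thallium flux slope above the same plate's solvent-only control mean plus 3 SD; inconclusive = the two replicate wells disagree; inactive = no significant difference from solvent-only control wells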
KCC2 bumet counter = thallium flux despite bumetanide block in KCC2 cells, secondary assay 3. shares compounds with KCC2 mod. HEK293-KCC2 + bumetanide/ouabain, thallium flux FluoZin2; stronger effect = higher value. normalized thallium flux at 10 µM. hit rate 49% among 3,700. AID 1714;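 active = thallium entry rate above the same plate's blocked-transporter control wells by more than 3 SD; inconclusive = the two repeat wells disagree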;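 also: raw slope of fluorescence over initial fluorescence between 10 and 20 s after thallium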
KCC2 secondary2 = KCC2 (human) modulation, second secondary assay; shares compounds with KCC2 mod; HEK293-KCC2, thallium flux FluoZin2 fluorescence; actives lie on both sides; F/F0 rise rate, 10–20 s post-thallium; normalized thallium flux at 10 µM; hit rate 23% among 3,700;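 active = thallium flux slope more than 3 SD above or below the plate's solvent-only control mean, mostly below; inconclusive = the two repeat wells disagreed; inactive = no significant shift from solvent-only controls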;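 also: raw slope with 0.1% DMSO as baseline and bumetanide as block control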
HEK counter1 = counter-screen for KCC2 modulators: effect in parental HEK293 cells; thallium flux FluoZin2, ouabain; baseline-ratio fluorescence slope, 10–20 s after thallium; thallium flux rate (normalised fluorescence) at 10 µM; shares compounds with KCC2 mod; AID 1716; hit rate 46% among 3,700;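 active = thallium flux rate significantly above the same plate's solvent-only control wells, beyond their mean plus 3 SD; inconclusive = the two replicate wells gave conflicting results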
KCC2 retest ouab = KCC2 (human) modulation, ouabain retest | shares compounds with KCC2 mod | HEK293-KCC2, thallium flux FluoZin2 fluorescence; bidirectional: low = inhibitor, high = activator | raw Tl+ flux slope (below DMSO = inhibition, above = activation) at 10 µM | hit rate 48% among 3,700;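 active = thallium flux slope beyond 3 SD from same-plate DMSO control mean in most replicates, usually higher, sometimes lower; inconclusive = repeat tests gave conflicting results; inactive = no significant difference from controls in most replicates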;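 also: slope of initial-normalized fluorescence between seconds 10 and 20 after thallium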
HEK293 Tl flux2 = parental HEK flux effect, counter-screen 2; AID 1718; shares compounds with KCC2 mod; hit rate 33% among 3,700; thallium flux slope at 10 µM; HEK293 parental, thallium flux FluoZin-2 fluorescence slope;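 active = thallium flux slope above the same plate's solvent-control mean plus 3 SD in both duplicate wells; inconclusive = duplicate wells that disagreed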;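 also: run without ouabain in cells lacking the KCC2 cotransporter; slope of fluorescence scaled to its starting value between 10 and 20 s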
* marks the source's active call; other numbers are inactive results; ? = inconclusive; · = no result given. Hits are enriched below; roughly 5.5% of the tested compounds scored in any of these assays.

SMILES	WT yeast gro inh	RAM inhibit	Yeast lifespan up	Yeast growth inh	KCC2 mod	KCC2 secondary	KCC2 bumet counter	KCC2 secondary2	HEK counter1	KCC2 retest ouab	HEK293 Tl flux2
O=C(CNS(=O)(=O)c1ccccc1)OCC(=O)c1ccc(OC(=O)c2ccccc2)cc1	-11	4	-3	3	-0.51	·	·	·	·	·	·
Cc1cc(-c2cccs2)c(C#N)c(=S)[nH]1	·	·	·	·	33*	0.024*	0.034*	?	?	0.038*	?
O=C(NC(=S)N1CCCCC1)c1csc([N+](=O)[O-])c1	·	·	·	·	24*	0.022*	0.032*	0.035	0.017*	?	0.013*
Cc1nc(SCC(=O)NC(C)(C#N)C2CC2)c2c(-c3cccs3)csc2n1 (stereo not drawn)	16	5	0	-55	5.1*	0.011	0.026*	0.03	0.013*	0.033*	0.011*
O=C(NC(=S)Nc1cccc(C(F)(F)F)c1)c1ccc2nonc2c1	·	·	·	·	52*	0.024*	0.12*	?	0.041*	0.063*	0.015*
COc1cccc(CN2CCN(c3ccc(F)cc3)C2=O)c1	-3	0	·	·	-2.5	·	·	·	·	·	·
O=C(c1cnn2c(C(F)(F)F)cc(-c3ccccc3)nc12)N1CCCCC1c1cccnc1 (stereo not drawn)	-6	0	·	·	-3.5	0.0055	0.004	0.029	0.0054*	0.017	0.0089
CN1CCC(=NNC(=O)CSc2ccc(Cl)cc2)CC1	-5	1	·	·	1.3	·	·	·	·	·	·
Cc1ccccc1-c1nnc(SCC(=O)Nc2cccc(C)c2C)o1	-1	3	-31	-32	-4.8*	0.017	0.0042	0.028	0.0071	0.014	0.01
CC1(C)NC(=O)N(CC(=O)Nc2nc(-c3ccc(F)cc3)cs2)C1=O	7	5	-10	-30	-4.9*	0.0061	0.0069	0.024*	0.0074	0.013*	?
COc1ccccc1N1CCN(C2CCN(C(=O)COc3cccc(C)c3)CC2)CC1	4	4	0	-46	-0.27	·	·	·	·	·	·
O=C(CSc1ncnc2nc[nH]c12)c1ccc(Cl)cc1	9	·	·	·	·	·	·	·	·	·	·
Cc1cccc(C)c1Nc1nnc(SCC(=O)NC(=O)c2cccn2C)s1	6	0	-1	-10	-4.7*	0.0071	0.0048	0.028	0.0047*	0.014*	0.0082
CC(=O)Nc1ccc(S(=O)(=O)N(CC(=O)Nc2cc(C)on2)Cc2ccc(F)cc2)cc1	·	·	·	·	0.46	·	·	·	·	·	·
O=c1nc(SCc2ccccc2Cl)nc(-c2ccc(Cl)cc2)[nH]1	·	·	·	·	67*	0.0091	0.0068	0.036	?	?	0.0094
Cc1nn(-c2ccccc2)c2nc(C(Cl)(Cl)Cl)[nH]c(=O)c12	·	·	·	·	91*	0.0064	0.071*	?	0.064*	0.065*	0.05*
O=C(NC1CCCC1)NS(=O)(=O)c1ccccc1Cl	-4	1	·	-22	5.7*	0.0076	0.0059	0.028	0.0066	0.02	0.0094
CCNC(=O)NC(=O)C(C)OC(=O)C1CCN(S(=O)(=O)c2ccc(C)c(C)c2)CC1 (stereo not drawn)	-7	1	-5	-45	-0.27	·	·	·	·	·	·
CNC(=O)c1ccc(-c2nc(-c3ccccc3)cs2)cc1	6	0	·	·	-0.68	·	·	·	·	·	·
Cc1ccc(OCC(=O)NC(=S)Nc2ccc(Br)cn2)cc1	·	·	·	·	31*	0.013*	0.032*	0.032	0.058*	0.037*	0.022*
O=C(NCCCCc1ccccc1)C12CN(Cc3ccccc3)CC1C(c1ccc([N+](=O)[O-])cc1)=NO2 (stereo not drawn)	18	-1	-10	-34	-0.036	·	·	·	·	·	·
N#CC(C(=O)OC1CCCCC1)c1nc2ccccc2nc1N1CCCCC1 (stereo not drawn)	17	5	-2	-26	-0.36	·	·	·	·	·	·
Cc1ccc(NC(=O)c2ccccc2NS(=O)(=O)c2ccc(Cl)s2)cc1	82*	0	11	7	-3.7*	0.0071	?	0.022*	0.0072	?	0.01
Cc1ccc(-c2nnc(-c3cc(C)on3)o2)cc1	·	·	·	·	-0.89	·	·	·	·	·	·
CCCS(=O)(=O)N1CCN=C1SCc1cccc(C)c1	-6	-1	·	·	0.68	·	·	·	·	·	·
SMILES	WT yeast gro inh	RAM inhibit	Yeast lifespan up	Yeast growth inh	KCC2 mod	KCC2 secondary	KCC2 bumet counter	KCC2 secondary2	HEK counter1	KCC2 retest ouab	HEK293 Tl flux2
CCOc1ccc(OCCOCCn2ccnc2)cc1	·	1	-7	5	0.67	·	·	·	·	·	·
O=C(Cc1coc(-c2ccc(F)cc2)n1)Nc1ccccc1	3	1	-28	1	-3.8*	0.01	0.0057	?	0.0068	0.035*	0.0098
S=c1[nH]nc(-c2ccco2)n1/N=C/c1ccccc1Cl	-4	2	-1	-23	10*	0.012*	0.036*	0.037	0.018*	0.041*	0.012*
C=CCNC(=S)N/N=C/c1ccc(C)cc1C	41	-1	·	·	5.2*	0.012	0.041*	0.035	0.018*	?	?
CCOC(=O)c1cc(C#N)c(NCc2ccccc2)nc1C	42	6	-29	-63	-0.018	·	·	·	·	·	·
CC(=O)c1ccc(NC(=O)Nc2ccc3c(c2)N(C)C(=O)CS3)cc1	-4	2	-3	-8	·	·	·	·	·	·	·
COc1ccc(N(CC(=O)NC(C)(C)C)S(=O)(=O)c2ccccc2)cc1OC	1	-1	-1	-26	1.1	·	·	·	·	·	·
COc1cc(/C=C2\SC(=S)N(C(Cc3ccccc3)C(=O)O)C2=O)ccc1O (stereo not drawn)	·	·	·	·	-0.65	·	·	·	·	·	·
COC(=O)c1sc(-c2ccc(Cl)cc2)cc1NC(=O)COCC(=O)O	·	·	·	·	0.3	·	·	·	·	·	·
N#C/C(=C\c1ccc(O)c([N+](=O)[O-])c1)c1nc2ccccc2s1	56	4	·	·	-6.2*	0.0079	0.006	0.032	0.007	0.013*	0.01
COC(=O)CSc1nc(-c2ccccc2)nc2ccc(F)cc12	22	5	-1	-30	0.77	·	·	·	·	·	·
COc1ccc(-c2coc3cc(O)cc(O)c3c2=O)cc1	23	2	-4	18	-5.2	?	0.0062	0.028	0.0069	0.016*	?
N#C/C(=C\c1ccco1)c1nc2ccccc2s1	14	1	-7	-27	0.82	·	·	·	·	·	·

Screening data (PubChem BioAssay)
